Assay outcomes deposited in PubChem by several laboratories.
p-CIP stab down: p/CIP protein destabilization | Q05BA5 | 290,000 compounds, 0.01% hits | decrease of EGFP signal, % at 10 µM | F442A p/CIP-EGFP cells, EGFP fluorescence, 16 h;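 active means EGFP signal decrease of at least 30% at 10 µM or well 3 SD below plate mean, unless failing retest; inactive means the rest, including hits failing retest or dose response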
PHOSPHO1 block: blocks human PHOSPHO1 phosphatase activity | Q8TCT1 | recombinant PHOSPHO1, absorbance phosphatase assay | inhibition, % at 13.3 µM | 290,000 compounds, 1.1% hits; in the data active means inhibition above about 60%
APOBEC3A inh: inhibitors of human APOBEC3A DNA deaminase. 330,000 compounds, 0.41% hits. inhibition, % at 20 µM. P31941. recombinant A3A, FAM/TAMRA ssDNA deamination fluorescence;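 active means at least 40% inhibition at 20 µM here, with at most 30% in a related deaminase screen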;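 further: plate controls were A3A with DMSO for no effect and wells lacking A3A enzyme for full effect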
Target sequence (P31941 whole entry, looked up): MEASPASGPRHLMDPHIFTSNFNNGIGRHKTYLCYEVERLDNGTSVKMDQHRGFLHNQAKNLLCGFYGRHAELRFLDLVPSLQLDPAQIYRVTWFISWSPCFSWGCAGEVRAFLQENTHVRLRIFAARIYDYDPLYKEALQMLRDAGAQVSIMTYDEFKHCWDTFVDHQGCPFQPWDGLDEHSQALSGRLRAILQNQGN
TbMetRS inhib: blocks T. brucei methionyl-tRNA synthetase activity. AID 624268. 360,000 compounds, 0.4% hits. purified T. brucei MetRS, ATP depletion, Kinase-Glo luminescence. inhibition, % at 11.9 µM;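 active means inhibition above a per-plate cutoff of the control wells' mean inhibition plus 3 SD, cut at about 5.5% in these data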;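 further: 0% = DMSO wells median and 100% = median of wells with control inhibitor compound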
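Measured by: Kinase-Glo luciferase luminescence reporting remaining unconsumed ATP. Material: purified T. brucei MetRS enzyme. Doses: 11.9 µM compound single dose, 0.9% DMSO. Medium: HEPES buffer containing pyrophosphatase, BSA, spermine, DTT. Times: 15 min preincubation, 2 h reaction, all 25 °C. Reagent: methionine, ATP and bulk E. coli tRNA.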
A3G deaminase: APOBEC3G (human) deaminase inhibition. Q9HC16. recombinant A3G, ssDNA deamination FAM/TAMRA fluorescence. inhibition, % at 20 µM. 330,000 compounds, 0.28% hits;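 active means inhibition of at least 40% at 20 µM, with no more than 30% in the related APOBEC3A deaminase screen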;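 further: plate controls were DMSO wells with A3G for no effect and wells lacking A3G enzyme for full effect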
Target sequence (Q9HC16 whole entry, looked up): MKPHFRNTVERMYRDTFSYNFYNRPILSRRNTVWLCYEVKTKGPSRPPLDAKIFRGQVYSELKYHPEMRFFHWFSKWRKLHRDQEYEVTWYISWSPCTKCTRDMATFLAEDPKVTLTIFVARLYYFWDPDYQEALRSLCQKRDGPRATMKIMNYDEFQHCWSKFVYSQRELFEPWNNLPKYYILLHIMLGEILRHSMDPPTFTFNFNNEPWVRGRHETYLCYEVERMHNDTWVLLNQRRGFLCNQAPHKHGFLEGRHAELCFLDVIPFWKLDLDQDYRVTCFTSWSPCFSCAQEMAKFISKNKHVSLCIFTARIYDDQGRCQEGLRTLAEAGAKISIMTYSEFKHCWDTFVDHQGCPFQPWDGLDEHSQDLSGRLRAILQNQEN
APOBEC3A confirm: APOBEC3A (human) deaminase inhibition, confirmed. shares compounds with APOBEC3A inh. 1,400 compounds, 63% hits. recombinant A3A, ssDNA deaminase UDG fluorescence assay. inhibition, % at 20 µM;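 active means inhibition reaching a set limit, 80% of the first screen's cutoff, at 20 µM in any replicate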;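 further: plate controls were DMSO wells with A3A for no effect and wells lacking A3A enzyme for full effect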
UDG ctr A3A: UDG inhibition in APOBEC3A counter-screen | shares compounds with APOBEC3A inh | UDG counterscreen, FAM/TAMRA uracil oligo fluorescence | inhibition, % at 20 µM | 1,000 tested, under 10 active | AID 504714; call rule not given here
Numbers without * were called inactive; nt = no result given. Shown are actives, neighbours in structure and some others; about 1.8% of the full set was active somewhere.

SMILES	p-CIP stab down	PHOSPHO1 block	APOBEC3A inh	TbMetRS inhib	A3G deaminase	APOBEC3A confirm	UDG ctr A3A
Cc1ccc(C)c(NC(=O)c2cc[n+](C)cc2)c1	-14	14	79*	-1	9	69*	-2
O=C(Nc1ccccc1F)c1ccc(CSc2ncccn2)cc1	-1	18	70*	-1	12	55*	-3
Nc1nnc(SCCN2C(=O)c3ccccc3C2=O)s1	-11	1	3	-1	6	nt	nt
COc1ccc(N2C(=O)CCC(C(=O)N3CCN(c4ccccn4)CC3)C2c2ccc(F)cc2)cc1 (stereo not given)	1	28	-5	-1	-6	nt	nt
CCN(CC)C(=O)[C@H]1C[C@H](CC(=O)NC/C=C(\C)CCC=C(C)C)C(=O)N2CCc3c([nH]c4cc(CCC(=O)N(C)C)ccc34)[C@]12C	nt	nt	3	0	5	nt	nt
COc1ccc(CNc2nc(Cl)c(C#N)s2)cc1	-10	36	0	0	-6	nt	nt
Cn1c(SCC(=O)NCc2ccccc2)nnc1-c1ccc(NC(=O)CCc2ccccc2)cc1	-10	-20	58*	0	14	51*	-1
C[N+]1(C2CCC3CCCC2C3O)CCCCC1 (stereo not given)	2	-1	65*	0	21	68*	4
C=CCn1c2[n+](c3ccccc3c1=O)CCCCC2	-1	-21	67*	0	14	52*	-2
O=C1c2cccc3cccc(c23)C(=O)N1c1nccs1	-4	-10	3	0	-3	nt	nt
Cn1c(CCC(=O)Nc2cc(S(C)(=O)=O)ccc2Cl)nc2cc(S(=O)(=O)N3CCOCC3)ccc21	nt	nt	74*	0	26	76*	3
Cc1c(NC(=O)c2ncn[nH]2)cccc1-c1nc2ccccc2s1	-1	6	75*	0	25	72*	3
O=C(CSC1=NCCS1)NC1CCCCC1	5	-7	49*	-1	8	52*	0
COc1ccc(-c2cc(C)no2)cc1S(=O)(=O)NCC1CCN(Cc2cc(C)ccc2C)CC1	-6	43	-3	1	-6	nt	nt
CN(C)CCn1c2c(c(SCC(=O)Nc3ccccc3)nc1=O)CCCC2	nt	nt	-2	0	-5	nt	nt
Cc1cc([N+](=O)[O-])ccc1N	nt	nt	-1	0	-4	nt	nt
CC1=NN(c2ccc(Cl)cc2)C(=O)C1C(c1cccc(O)c1)c1c(C)[nH]n(-c2ccc(Cl)cc2)c1=O (stereo not given)	7	-9	0	0	-1	nt	nt
Cc1csc(Nc2ccc(Cl)cc2)n1	-6	44	0	0	-7	nt	nt
CCCC1=[N+](CC)CCn2c(C)ccc21	-16	37	60*	0	20	76*	0
Cc1ccccc1NC(=O)NNC(=O)CCc1ccccc1	5	36	41*	0	0	-1	nt
COc1ccc(OC)c(Nc2nc(-c3sc(C)nc3C)cs2)c1	5	25	-4	0	-5	nt	nt
Cc1ccc(S(=O)(=O)c2ccc([N+](=O)[O-])o2)cc1	nt	nt	nt	0	nt	nt	nt
CC1CCN(S(=O)(=O)c2ccc(C(=O)Nc3nnc(-c4ccccn4)o3)cc2)CC1	-8	71*	-1	1	-2	nt	nt
O=C(Cc1sc(-c2ccccc2)nc1-c1ccccc1)Nc1ccccc1	-8	3	-11	0	-5	nt	nt
O=C(O)c1cccc(-n2cccc2/C=C2\NC(=O)N(Cc3ccc(F)cc3)C2=O)c1	-17	34	87*	0	29	74*	-2
SMILES	p-CIP stab down	PHOSPHO1 block	APOBEC3A inh	TbMetRS inhib	A3G deaminase	APOBEC3A confirm	UDG ctr A3A
CC(=O)c1ccccc1NS(=O)(=O)c1cccc2nsnc12	13	20	41*	-1	8	29*	2
CCCCc1c(O)c2ccccc2n(CCCC)c1=O	-5	12	-3	1	-3	nt	nt
Cn1cnnc1SCc1ccc(-c2ccc(Br)cc2)o1	-21	85*	-6	0	-4	nt	nt
COC(=O)c1cc(S(=O)(=O)N2CCC(C)CC2)cn1C	-2	-16	-3	0	-3	nt	nt
CCN1C(=NCC2CC2)N[C@@H](c2cccc(C(F)(F)F)c2)C(C(=O)OC)=C1C	-14	-36	56*	0	8	67*	3
O=C(c1cccnc1)N1CCN(c2ccc(Cl)cc2)CC1	-2	-1	48*	1	-6	-4	-2
O=C(COc1ccccc1Cl)N1CCN(c2ccccn2)CC1	nt	nt	42*	0	7	2	nt
O=C(NCCOc1ccccc1)c1ncn[nH]1	-6	12	76*	0	21	52*	-3
COc1ccc2c(/C=C/c3cc[n+](C)cc3)c[nH]c2c1	-68	22	45*	0	12	61*	3
Cc1ccc(-c2ccc(SCC(=O)NC3CCCC3)nn2)cc1	-6	38	-2	0	-2	nt	nt
Nc1ccc(-c2ccc(N)c(C(=O)O)c2)cc1C(=O)O	-4	25	48*	0	12	37*	1
Cc1ccc(S(=O)(=O)Cc2ccc(C(=O)N3CCc4ccccc4C3)o2)cc1	2	11	41*	0	11	34*	-3
Cn1c(SCc2cccc(Br)c2)nnc1-c1ccncc1	-10	14	-1	0	4	nt	nt
COc1cc(C(=O)NCc2ccco2)c(Br)c(OC)c1OC	-1	31	51*	0	-3	-9	-3
CC1CCN(c2ccc(NC(=O)c3ccc(Br)o3)cc2)CC1	-16	22	-5	0	-10	nt	nt
CCOC(=O)CC1CCCCN1Cc1cn[nH]c1-c1ccc(F)cc1F (stereo not given)	-12	1	3	0	-1	nt	nt
CCCCn1cnc2cc(NCc3cccc(OC)c3O)ccc21	1	-1	-4	3	-6	nt	nt
COc1cc(NS(=O)(=O)c2ccc(NC(=S)NC(=O)/C=C/c3ccco3)cc2)ncn1	-2	-74	55*	0	23	73*	-4
CCN(c1ccccc1)S(=O)(=O)c1cc(C(=O)OC(C)C(=O)Nc2ccc3c(c2)OCCO3)ccc1C (stereo not given)	1	39	50*	-1	13	37*	1
Cn1c(Cc2ccccc2)nnc1SCCC(=O)Nc1ccccc1	-2	-17	69*	-1	16	74*	-4
COc1ccc(Cl)cc1S(=O)(=O)N1CCC(C(=O)NC2CC2)CC1	-16	32	1	0	-8	nt	nt
COc1cc(OC)c2ccc(=O)oc2c1C(CCN1CCOCC1)c1ccc2c(c1)OCO2 (stereo not given)	nt	nt	2	-1	1	nt	nt
